Measles CPE – protection of cells from measles virus. Measles virus-infected cells, CPE protection, absorbance. AID 841. protection (pct of control), % at 4 µM. 140,000 tested, 1.5% active; in the data active = protection mostly above about 24%, no sharp cut-off; inactive = mostly below about 26%
Rev-RRE block – disrupts HIV-1 Rev binding to RRE RNA; P05866; Rev peptide-RRE RNA binding, FRET; inhibition, % at 8 µM; 97,000 tested, 0.79% active;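 active = inhibition above the screen-wide mean plus 3 SD, cut at about 35% in these data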
Target sequence (P05866 whole entry, looked up): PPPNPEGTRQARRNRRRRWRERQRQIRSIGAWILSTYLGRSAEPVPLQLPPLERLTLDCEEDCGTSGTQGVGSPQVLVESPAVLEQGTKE
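Assay system: Labelled RRE RNA duplex and labelled Rev peptide | Times: 5 min preincubation and 15 min binding, 25 °C | Detection: FRET, ex 480 nm, em 540 and 671 nm | Evaluation: % inhibition of FRET ratio versus controls | Benchmarks: DMSO wells as 0% and neomycin B wells as 100% inhibition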
NFkB transloc inh – blocks IL-1B driven NFkB nuclear translocation in HUVEC cells; HUVEC IL-1B NFkB p65 nuclear translocation imaging; 94,000 tested, 0.43% active; inhibition, % at 2 µM;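 active = inhibition above about 30% together with a positive call from visual inspection of the well image, limit read from the data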;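 also: nuclear over cytoplasmic p65 intensity ratio measured by imaging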
IL1B NFkB pot – enhances IL-1B driven NFkB nuclear translocation | HUVEC IL-1B NFkB p65 nuclear translocation imaging | activation, % at 2 µM | 94,000 tested, 0.3% active;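 active = activation above 40%, about the mean plus 3 SD, also judged a hit on visual image review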;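 also: percent activation is computed from the nuclear over cytoplasmic p65 intensity ratio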
FAK inh – blocks human focal adhesion kinase activity. biochemical FAK kinase activity assay. inhibition, %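 (tested at 7 µM)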. 97,000 tested, 0.84% active; in the data active = inhibition above about 19%
IL1B cytotox – HUVEC cytotoxicity counter-screen, IL-1B stimulated | HUVEC cell count loss, Hoechst imaging | cell count reduction, % at 2 µM | 94,000 tested, 0.41% active | AID 845;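 active = cell count reduction more than 3 SD above the screen-wide mean, cut at about 70% in these data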
Each line names hits and unclear results; the compound was inactive in the other large screens; [ ] = dose if it differs, or a comment. The list is not random: actives were taken first. Their share in the collection is about 3.3%.

CCOC(=O)c1c(C)n(C)c2ccc(OC)c(NC(=O)CCN3CCSCC3)c12	Measles CPE 37
COc1ccccc1N1CCN(S(=O)(=O)c2ccc3c4c(cccc24)C(=O)N3C)CC1	none
CC(C)C(c1nnnn1Cc1ccc(F)cc1)N1CCN(Cc2ccc3c(c2)OCO3)CC1 (stereo not given)	none
CCOC(=O)c1c(C)n(C)c2ccc(OC)c(NC(=O)CN3CCN(C4CCCCC4)CC3)c12	IL1B cytotox 87
COC(=O)[C@@H](NC(=O)NCc1ccc(F)cc1)C(C)C	none
O=[N+]([O-])c1ccc(N2CCN(CCOc3nonc3-c3ccccc3)CC2)c(Cl)c1	Measles CPE 38
CCN1C(=O)CS/C1=C(\C#N)S(=O)(=O)c1ccccc1	Rev-RRE block 37
COc1cc(/C=N/NC(=O)Nc2cccc3nsnc23)cc(OC)c1OC	none
Cc1ccc(Nc2ccc(S(=O)(=O)N3CCOCC3)cc2[N+](=O)[O-])cc1C	none (no result: Rev-RRE block, NFkB transloc inh, IL1B NFkB pot, FAK inh, IL1B cytotox)
CN(C(=S)Nc1ccc(F)cc1)C1(c2ccccc2Cl)CCCCC1=O (stereo not given)	none
N#CC1=C(N)C(C#N)(C#N)C(c2ccc[nH]2)C2CCCC=C12 (stereo not given)	Rev-RRE block 63
CC(=O)OCC1OC(Nc2cccc(C)c2)C(OC(C)=O)C(OC(C)=O)C1OC(C)=O (stereo not given)	none (no result: Rev-RRE block, NFkB transloc inh, IL1B NFkB pot, FAK inh, IL1B cytotox)
CCOc1ccc(C(=O)C2CCN(C(=O)c3ccccc3C(=O)O)CC2)cc1	none
CCOc1ccc(C2C(C(=O)C3CC3)N3C=C(C#N)C=CC3C2(C#N)C#N)cc1 (stereo not given)	Rev-RRE block 48
CSc1nc(-c2ccc(Cl)cc2Cl)[nH]c(=O)c1C#N	Measles CPE 55 (no result: Rev-RRE block, NFkB transloc inh, IL1B NFkB pot, FAK inh, IL1B cytotox)
CC(NC(=O)/C(C#N)=C1\N=C(NC(=O)c2cccs2)c2ccccc21)c1ccccc1 (stereo not given)	none (no result: Rev-RRE block, NFkB transloc inh, IL1B NFkB pot, FAK inh, IL1B cytotox)
CCn1c(SCc2nnc(-c3ccccc3)o2)nnc1-c1ccc(S(=O)(=O)N2CCCC2)cc1	Measles CPE 55
O=S(=O)(NCc1cccnc1)c1ccc(Cl)s1	NFkB transloc inh 59, IL1B cytotox 90
CCCCCCNCc1c(F)cccc1Cl	Measles CPE 57 (no result: Rev-RRE block, NFkB transloc inh, IL1B NFkB pot, FAK inh, IL1B cytotox)
Cc1cc2ccccc2n1CCNC(=O)c1cccs1	NFkB transloc inh 59
CC1CCc2nc(N)c(C#N)c(-c3ccncc3)c2C1 (stereo not given)	none
CCOC(=O)Cc1csc(NC(=O)CSc2cc(Cl)ccc2Cl)n1	Measles CPE 29 (no result: Rev-RRE block, NFkB transloc inh, IL1B NFkB pot, FAK inh, IL1B cytotox)
Cc1nnsc1C(=O)NC(C)C12CC3CC(CC(C3)C1)C2 (stereo not given)	none
Cc1nc(-c2ccccc2)sc1-c1nc(-c2cccs2)ncc1S(=O)(=O)c1ccccc1	none
COCCNC(=O)c1ccc(N(C)S(=O)(=O)c2ccc(OC)c(OC)c2)cc1	Measles CPE 68 (no result: NFkB transloc inh, IL1B NFkB pot, IL1B cytotox)
O=C(CN1C(=O)CCC1=O)c1ccc(-c2ccccc2)cc1	Measles CPE 33 (no result: Rev-RRE block, NFkB transloc inh, IL1B NFkB pot, FAK inh, IL1B cytotox)
CC(C)NS(=O)(=O)c1ccc(OCC(=O)N2CCCC2)cc1	none
COc1cc(/C=N\NC(=O)CNC(=O)C2COc3ccccc3O2)ccc1O (stereo not given)	Measles CPE 30 (no result: Rev-RRE block, NFkB transloc inh, IL1B NFkB pot, FAK inh, IL1B cytotox)
COc1ccc(N2CCN(C(=O)CSc3nnc4c(C)cc5ccc(C)c(C)c5n34)CC2)cc1	Measles CPE 50
CCCCCNC(=O)CCc1ccccc1	Measles CPE 53
COC(=O)c1c(C)c2c(C)cc3ccccn3c-2c1C(=O)OC	Rev-RRE block 46
COc1cc(/C=N/NC(=O)CNC(=O)c2ccc3c(c2)OCCO3)ccc1O	none
O=C(NCc1ccco1)c1ccc(COCC(F)(F)C(F)F)cc1	Measles CPE 33
COc1ccc(C(c2nnnn2C2CCCC2)N2CCC(C)CC2)cc1 (stereo not given)	none
COc1ccc(C2=NOC(C(=O)NCCCN3CCOCC3)C2)cc1 (stereo not given)	IL1B NFkB pot 47
CCOc1ccc(C(=O)OCCN(C)C)cc1	IL1B NFkB pot 58
COCCN1Cc2cccc(C(=O)NC(C)c3cccs3)c2C1=O (stereo not given)	none
Cc1cc(SCC(=O)Nc2cccc(S(=O)(=O)NC3=NCCCCC3)c2)c(C)cc1Br	Measles CPE 28 (no result: Rev-RRE block, NFkB transloc inh, IL1B NFkB pot, FAK inh, IL1B cytotox)
COc1cc2cc3c(N)c(C(=O)Nc4sc(C)c(C)c4C#N)sc3nc2cc1OC	Rev-RRE block 100[fluorescence artefact?]
COc1ccc(-c2nc3c(n2O)CCC/C3=N\O)cc1	none
CC(=O)C1=C(C)OC(N)=C(C#N)C1c1cc2cc(C)c(C)cc2nc1Cl (stereo not given)	IL1B NFkB pot 43
